Measured values of several laboratories.
≈ marks a conversion by molar mass, not a printed value.
Organism: Mycobacterium tuberculosis

SMILES	read-out	strain	tested at	time	quantity	result
c1cc(Cn2cnc3ccccc32)nc(Cn2cnc3ccccc32)c1	microbial killing	H37RV		21 days	MBC	> 50 µM
O=C(O)c1nccnc1NC(=O)c1cccc2ccccc12	microbial growth	ATCC27294 H37RV			MIC50	1000 µM (≈ 293 µg/mL)
COC(=O)c1cc(-c2cccc(NC(=S)Nc3cc(C(F)(F)F)cc(C(F)(F)F)c3)c2)on1	microbial growth	ATCC27294 H37RV		7 days	MIC	16 µg/mL (≈ 32.7 µM)
Cc1cn(-c2cc(C(=O)Nc3ccc(C)c(Nc4nccn4-c4cc(NC5CC5)ncn4)c3)cc(C(F)(F)F)c2)cn1	microbial growth	H37RV			MIC50	0.65 µM (≈ 0.373 µg/mL)
O=[N+]([O-])c1cc2cc3ccc4oc([N+](=O)[O-])cc4c3cc2o1	microbial killing	H37RV			MBC	0.062 µg/mL
CCCCCCC#Cc1cncc(-c2nnc(SCc3ccc(Cl)c(F)c3)n2C)c1	microbial growth	ERDMAN			IC50	5.4 µM
COc1nc2ccc(Br)cc2cc1[C@@H](c1ccccc1)[C@@](O)(CCN(C)C)c1cccc2ccccc12	microbial growth	H37RV			MIC90	0.05 µM (≈ 0.0278 µg/mL)
Cc1cc(C)nc(-n2nc(C)cc2NC(=O)c2ccc3c(c2)OCO3)n1	microbial growth	H37RV			MIC50	> 20 µM
NNC(=O)c1ccncc1	microbial growth	ERDMAN			IC50	0.18 µM
[H]/N=C(/N)N[C@H]1[C@H](O)[C@@H](O)[C@H](O[C@@H]2O[C@@H](C)[C@](O)(C=O)[C@H]2O[C@@H]2O[C@@H](CO)[C@H](O)[C@@H](O)[C@@H]2NC)[C@@H](N/C(N)=N\[H])[C@@H]1O	microbial growth	H37RV			IC90	0.28 µM
CNc1cc(-n2nc(C(=O)NCCN3C(C)CCCC3C)cc2Nc2cc(NC(=O)c3cncc(C(C)(C)C)c3)ccc2C)ncn1 (stereo not shown)	microbial growth	H37RV			MIC50	0.11 µM (≈ 0.0703 µg/mL)
O=[N+]([O-])c1cn(Cc2cccc(Cn3cnc([N+](=O)[O-])c3)n2)cn1	microbial killing	H37RV		21 days	MBC	> 200 µM
Cn1c(SCc2ccc(Cl)cc2)nnc1-c1cncc(C#Cc2ccccc2)c1	microbial growth	ERDMAN			IC90	4.4 µM
COC(=O)c1cc(-c2cccc(NC(=O)Nc3ccc(OC)cc3)c2)on1	microbial growth	ATCC27294 H37RV		7 days	MIC	8 µg/mL (≈ 21.8 µM)
CCCCCCC#Cc1cncc(-c2nnc(SCc3cc([N+](=O)[O-])cc([N+](=O)[O-])c3)n2C)c1	microbial growth				IC50	0.061 µM
O=[N+]([O-])c1ccc(/C=N/Nc2nc(Nc3ccccc3)nc(N3CCOCC3)n2)o1	microbial killing				MBC	1.6 µM
CO[C@H]1/C=C/O[C@@]2(C)Oc3c(C)c(O)c4c(O)c(c(/C=N/N5CCN(C)CC5)c(O)c4c3C2=O)NC(=O)/C(C)=C\C=C\[C@H](C)[C@H](O)[C@@H](C)[C@@H](O)[C@@H](C)[C@H](OC(C)=O)[C@@H]1C	microbial growth	H37RV	12.5 µg/mL		inhibition	97%
CCOC(=O)c1c(NC(=O)c2c(F)c(F)c(F)c(F)c2F)sc2c1CCN(CC)C2	microbial growth	H37RV			MIC50	0.12 µM (≈ 0.0538 µg/mL)
Cc1ccc(NC(=O)c2cc(N3CCNCC3)cc(C(F)(F)F)c2)cc1Nc1nccn1-c1cc(NC2CC2)ncn1	microbial killing	H37RV		5 days	MBC	2.5 to 5 µM
CCCCCCC#Cc1cncc(-c2nnc(SCc3ccc([N+](=O)[O-])cc3)n2C)c1	microbial growth	ERDMAN			IC90	> 50 µM
COC(=O)c1cc(-c2cccc(NC(=S)Nc3ccccc3Cl)c2)on1	microbial growth	ATCC27294 H37RV		7 days	MIC	2 µg/mL (≈ 5.16 µM)
CCCCCCC#Cc1cncc(-c2nnc(Sc3ccc([N+](=O)[O-])cc3[N+](=O)[O-])n2C)c1	microbial growth	ERDMAN			IC50	1.1 µM
CN(CC[C@H](N)CC(=O)N[C@H]1C=C[C@H](n2ccc(N)nc2=O)O[C@@H]1C(=O)O)C(=N)N	microbial growth	H37RA			IC50	19 µM
COC(=O)c1cc(-c2cccc(NC(=O)Nc3cccc(Br)c3)c2)on1	microbial growth	ATCC27294 H37RV		7 days	MIC	0.5 µg/mL (≈ 1.2 µM)
CCCCCCC#Cc1cncc(-c2nnc(SCc3ccc(C#N)cc3)n2C)c1	microbial growth	ERDMAN			IC90	> 100 µM
COC(=O)c1cc(-c2cccc(NC(=O)Nc3ccc(Cl)cc3Cl)c2)on1	microbial growth	ATCC27294 H37RV		7 days	MIC	0.5 µg/mL (≈ 1.23 µM)
CCCCCCC#Cc1cncc(-c2nnc(SCc3ccc([N+](=O)[O-])o3)n2C)c1	microbial growth	ERDMAN			IC90	0.24 µM
CC[C@@H](CO)NCCN[C@@H](CC)CO	microbial growth	H37RV			IC50	1.51 µM
